Measured values as given in ChEMBL document CHEMBL1139303, “One-pot synthesis of 5-phenylimino, 5-thieno or 5-oxo-1,2,3-dithiazoles and evaluation of their antimicrobial and antitumor activity” (2009).
Converted amounts (≈) assume the structure as drawn. The source made the active and inactive calls. The rule behind the calls is not given here.

Experiments:
Candida albicans = assay: Antifungal activity against Candida albicans ATCC 10231 at 50 ug after 24 hrs by agar diffusion method; type: functional
Method in brief: (§1)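 Yeasts grown on yeast extract peptone dextrose medium at 30 °C for 24 h, then agar well diffusion with 50 µg compound in 80% DMSO; 80% DMSO alone as control. Averaged inhibition zone diameter from triplicate, scored 6-9, 9-12 or >12 mm.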

Candida tropicalis = assay: Antifungal activity against Candida tropicalis DSM 1346 at 50 ug after 24 hrs by agar diffusion method; type: functional; method in brief: as §1
MCF7 = assay: Antiproliferative activity against human MCF7 cells after 72 hrs by MTT assay; type: functional; conditions: MCF7, 72 h
Method in brief: (§2)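 5000 cells per well added to pre-equilibrated medium at 37 °C; compounds from 10^-3 M DMSO stocks, final 10^-5 M. After 72 h, MTT (5 g/L) for 4 h, formazan dissolved in DMSO, OD 550 nm. % growth inhibition vs 1% DMSO medium (0%) and 10% SDS lysis (100%); mean ± SEM, 24 measures, three independent experiments.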

Nakaseomyces glabratus = assay: Antifungal activity against Candida glabrata DSM6425 at 50 ug after 24 hrs by agar diffusion method; type: functional; method in brief: as §1
Staphylococcus aureus [1] = assay: Antibacterial activity against Staphylococcus aureus ATCC 25923 at 50 ug after 24 hrs by agar diffusion method; type: functional; conditions: for zone of inhibition at 50 µg/disc: Staphylococcus aureus, ATCC 25923, 24 h, read-out: IZ
Method in brief: (§3)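 Bacteria pre-grown 24 h on nutritive agar (tryptone soy agar for E. faecalis, L. inocua) at 37 °C (30 °C for E. faecalis, L. inocua, B. cereus). Agar well diffusion with 50 µg compound in 80% DMSO; 80% DMSO alone as control. Inhibition zone diameter averaged from triplicate, scored 6-9, 9-12, >12 mm.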

Klebsiella pneumoniae = assay: Antibacterial activity against Klebsiella pneumoniae CIP 53153 at 50 ug after 24 hrs by agar diffusion method; type: functional, organism-based; method in brief: as §3
MDA-MB-231 [2] = assay: Antiproliferative activity against human MDA-MB-231 cells at 10 uM after 72 hrs by MTT assay; type: functional; conditions: MDA-MB-231, 72 h; method in brief: as §2
Enterococcus faecalis = assay: Antibacterial activity against Enterococcus faecalis CIP 103214 at 50 ug after 24 hrs by agar diffusion method; type: functional; method in brief: as §3
Pseudomonas aeruginosa = assay: Antibacterial activity against Pseudomonas aeruginosa ATCC 27853 at 50 ug after 24 hrs by agar diffusion method; type: functional, organism-based; method in brief: as §3
Bacillus cereus [3] = assay: Antibacterial activity against Bacillus cereus at 50 ug after 24 hrs by agar diffusion method; type: functional; method in brief: as §3
Escherichia coli [4] = assay: Antibacterial activity against Escherichia coli ATCC 25922 at 50 ug after 24 hrs by agar diffusion method; type: functional; method in brief: as §3
MDA-MB-231 [5] = assay: Antiproliferative activity against human MDA-MB-231 cells after 72 hrs by MTT assay; type: functional; conditions: MDA-MB-231, 72 h; method in brief: as §2
Listeria innocua = assay: Antibacterial activity against Listeria innocua at 50 ug after 24 hrs by agar diffusion method; type: functional; method in brief: as §3
Pichia kudriavzevii = assay: Antifungal activity against Issatchenkia orientalis DSM6128 at 50 ug after 24 hrs by agar diffusion method; type: functional, organism-based; method in brief: as §1
Bacillus cereus [6] = assay: Antibacterial activity against Bacillus cereus after 24 hrs by broth macrodilution method; type: functional
Method in brief: (§4)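 Bacteria pre-grown 24 h on nutritive agar (tryptone soy agar for E. faecalis, L. inocua) at 37 °C (30 °C for E. faecalis, L. inocua, B. cereus). MIC and MBC determined by macro-dilution broth method; MBC = lowest concentration killing 99.99% of inoculum. Compounds in DMSO, max 2.13% solvent in cultures. Triplicate.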

Staphylococcus aureus [7] = assay: Antibacterial activity against Staphylococcus aureus ATCC 25923 after 24 hrs by broth macrodilution method; type: functional; conditions: ATCC 25923, 24 h; method in brief: as §4
Escherichia coli [8] = assay: Antibacterial activity against Escherichia coli ATCC 25922 after 24 hrs by broth macrodilution method; type: functional; conditions: ATCC 25922, 24 h; method in brief: as §4

Row | SMILES | Activity (Candida albicans) | Activity (Candida tropicalis) | GI50 (MCF7) [µM] | Activity (Nakaseomyces glabratus) | Activity (Staphylococcus aureus [1]) | Activity (Klebsiella pneumoniae) | inhibition at 10 µM (MDA-MB-231 [2]) [%] | Activity (Enterococcus faecalis) | Activity (Pseudomonas aeruginosa) | Activity (Bacillus cereus [3]) | Activity (Escherichia coli [4]) | GI50 (MDA-MB-231 [5]) [µM] | Activity (Listeria innocua) | Activity (Pichia kudriavzevii) | zone of inhibition at 50 µg/disc (Staphylococcus aureus [1]) [mm] | further results
1 | Cc1nss/c1=N\c1ccccc1 | inactive | inactive | > 10 | inactive | inactive | inactive | 0 | inactive | inactive | inactive | inactive | > 10 | inactive | inactive |  | 
2 | S=c1ssnc1-c1ccccc1 | inactive | inactive | > 10 | inactive |  | inactive | 0 | inactive | inactive |  | inactive | > 10 | inactive | inactive | 12 | MBC (Bacillus cereus [6]): > 48 µg/mL; MIC (Bacillus cereus [6]): > 48 µg/mL; zone of inhibition at 50 µg/disc (Bacillus cereus [3]; read-out: IZ): 9 mm; MBC (Staphylococcus aureus [7]): > 48 µg/mL; MIC (Staphylococcus aureus [7]): 32 µg/mL (≈ 151 µM)
3 | Fc1ccc(-c2nss/c2=N\c2ccccc2)cc1 | inactive | inactive | 10 | inactive | inactive | inactive | 0 | inactive | inactive | inactive | inactive | > 10 | inactive | inactive |  | 
4 | S=c1ssnc1-c1cc2ccccc2o1 | inactive | inactive | > 10 | inactive | inactive | inactive | 0 | inactive | inactive | inactive | inactive | > 10 | inactive | inactive |  | 
5 | Fc1ccc(-c2nssc2=S)cc1 | inactive | inactive | > 10 | inactive | inactive | inactive | 0 | inactive | inactive | inactive | inactive | > 10 | inactive | inactive |  | 
6 | O=c1ssnc1-c1ccccc1 | inactive | inactive | > 10 | inactive | inactive | inactive | 0 | inactive | inactive | inactive |  | > 10 | inactive | inactive |  | MBC (Escherichia coli [8]): > 48 µg/mL; MIC (Escherichia coli [8]): > 48 µg/mL; zone of inhibition at 50 µg/disc (Escherichia coli [4]; ATCC 25922, 24 h, read-out: IZ): 6 mm
7 | S=c1ssnc1-c1cccs1 | inactive | inactive | > 10 | inactive | inactive | inactive | 0 | inactive | inactive | inactive | inactive | > 10 | inactive | inactive |  | 
8 | c1ccc(/N=c2\ssnc2-c2cc3ccccc3o2)cc1 | inactive | inactive | 10 | inactive | inactive | inactive | 0 | inactive | inactive | inactive | inactive | > 10 | inactive | inactive |  | 
9 | c1ccc(/N=c2\ssnc2-c2ccccc2)cc1 | inactive | inactive | 10 | inactive |  | inactive | 0 | inactive | inactive | inactive | inactive | > 10 | inactive | inactive | 6 | 
10 | O=[N+]([O-])c1ccc(-c2nss/c2=N\c2ccccc2)cc1 | inactive | inactive | 10 | inactive | inactive | inactive | 0 | inactive | inactive | inactive | inactive | > 10 | inactive | inactive |  | 
11 | O=[N+]([O-])c1ccc(-c2nssc2=S)cc1 | inactive | inactive | > 10 | inactive |  | inactive | 0 | inactive | inactive | inactive | inactive | > 10 | inactive | inactive | 6 | 
12 | c1ccc(/N=c2\ssnc2-c2cccs2)cc1 | inactive | inactive | > 10 | inactive | inactive | inactive | 0 | inactive | inactive | inactive | inactive | > 10 | inactive | inactive |  | 
13 | Cc1nssc1=S | inactive | inactive | > 10 | inactive |  | inactive | 0 | inactive | inactive | inactive | inactive | > 10 | inactive | inactive | 6 | MBC (Staphylococcus aureus [7]): > 48 µg/mL; MIC (Staphylococcus aureus [7]): 48 µg/mL (≈ 322 µM)
